TRPC6 inhibitor: inhibitors of mouse TRPC6 channel; Q61143; HEK293-TRPC6, membrane potential dye, ACh-evoked depolarization; stronger effect = lower value; B-score at 10 µM; actives 1.1% (n = 310,000); AID 2553;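 active means B-score under library mean minus 3 SD, initial fluorescence not abnormally high, positive integrated signal ratio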;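 further: B-score derived from integrated fluorescence ratio over the kinetic read; more negative B-score means stronger inhibition of depolarization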
TRPC6 activator: mouse TRPC6 channel activation. actives 0.13% (n = 310,000). Q61143. HEK293-TRPC6 membrane potential dye fluorescence; stronger effect = higher value. B-score at 10 µM;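 active means B-score of the integrated fluorescence ratio above library mean plus 3 SD, and starting fluorescence ratio within library mean plus 5 SD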;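 further: higher score means more depolarization so channel activation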
TRPC4 PAM: allosterically enhances the mouse TRPC4 cation channel. Q9QUQ5. B-score at 10 µM. HEK293 TRPC4beta/mu-opioid, DAMGO EC20, Fluo-4 Ca2+ flux; stronger effect = higher value. actives 0.42% (n = 310,000);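 active means B-score of calcium response area above 5 SD of library B-scores, with initial fluorescence ratio within 5 SD of library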
Target sequence (Q9QUQ5 whole entry, looked up): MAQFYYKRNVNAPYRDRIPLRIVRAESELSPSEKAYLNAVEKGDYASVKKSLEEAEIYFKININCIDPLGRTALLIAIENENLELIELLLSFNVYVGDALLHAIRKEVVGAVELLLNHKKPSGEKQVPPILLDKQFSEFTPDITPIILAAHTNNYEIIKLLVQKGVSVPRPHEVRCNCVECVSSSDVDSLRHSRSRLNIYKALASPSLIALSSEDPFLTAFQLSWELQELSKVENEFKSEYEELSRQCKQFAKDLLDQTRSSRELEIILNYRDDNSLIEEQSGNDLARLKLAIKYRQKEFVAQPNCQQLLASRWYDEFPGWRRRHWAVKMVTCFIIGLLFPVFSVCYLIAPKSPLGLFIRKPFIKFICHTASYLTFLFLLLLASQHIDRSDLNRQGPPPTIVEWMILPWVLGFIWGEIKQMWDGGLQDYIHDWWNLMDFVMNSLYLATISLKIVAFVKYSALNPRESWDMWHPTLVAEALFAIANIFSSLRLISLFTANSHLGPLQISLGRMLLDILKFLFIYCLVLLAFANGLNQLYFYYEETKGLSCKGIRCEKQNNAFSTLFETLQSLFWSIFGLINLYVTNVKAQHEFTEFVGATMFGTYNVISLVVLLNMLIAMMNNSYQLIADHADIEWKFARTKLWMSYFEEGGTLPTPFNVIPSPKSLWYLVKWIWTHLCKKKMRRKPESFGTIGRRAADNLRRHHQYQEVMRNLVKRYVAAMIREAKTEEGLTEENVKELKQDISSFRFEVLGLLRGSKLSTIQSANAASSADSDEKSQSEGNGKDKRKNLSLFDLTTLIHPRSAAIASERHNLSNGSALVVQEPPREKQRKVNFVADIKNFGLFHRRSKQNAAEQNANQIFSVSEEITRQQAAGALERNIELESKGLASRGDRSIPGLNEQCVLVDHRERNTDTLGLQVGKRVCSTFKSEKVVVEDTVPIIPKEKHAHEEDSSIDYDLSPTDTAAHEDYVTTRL
TRPC4 agonist: activators of mouse TRPC4 channel. AID 2237. actives 0.49% (n = 310,000). HEK293 TRPC4beta/mu-opioid, Fluo4 calcium fluorescence; stronger effect = higher value. B-score at 10 µM;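 active means B-score above 5 SD of library B-scores, and initial fluorescence ratio not above library mean plus 5 SD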;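 further: positive B-score marks a calcium rise read as TRPC4 activation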
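System – HEK293 cells stably co-expressing mouse TRPC4beta and mu-opioid receptor · Signal – Fluo4 calcium-sensitive dye fluorescence, kinetic, 1 Hz baseline · Benchmarks – buffer (low) and maximal DAMGO (high) · Read-out – B score of integrated fluorescence ratio per well · Incubation – dye loading 45 min room temperature, 110 s kinetic read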
TRPC4 block: TRPC4 (mouse) channel inhibition. Q9QUQ5. HEK293 TRPC4beta/mu-opioid, DAMGO-evoked Fluo4 calcium flux; stronger effect = lower value. B-score at 10 µM. actives 0.39% (n = 300,000). AID 2247;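 active means B-score over 3 SD under the library average, no early fluorescence shift, positive overall ratio signal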
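Signal: kinetic Fluo4 fluorescence imaging of calcium influx. Material: stable TRPC4beta/mu-opioid receptor HEK293 cells. Probe or stimulus: DAMGO in two steps, submaximal then maximal.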
TRPC4 spec 2: second selectivity test of TRPC6 inhibitors: effect on mouse TRPC4 | shares compounds with TRPC6 inhibitor | HEK293 TRPC4/MOR, membrane potential dye fluorescence; channel activated by saturating DAMGO dose | inhibition, % at 10 µM | actives 42% (n = 920);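 active means compounds whose fluorescence signal differed from control wells by over 3 SD, either direction, in both duplicate plates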
TRPC4 spec: tests whether TRPC6 inhibitors also affect mouse TRPC4; shares compounds with TRPC6 inhibitor; actives 61% (n = 920); HEK293 TRPC4/mu-opioid, membrane potential fluorescence; activity change, negative = inhibition, % at 10 µM; AID 2777;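 active means rise or fall in signal beyond 3 SD of buffer-only wells in both replicate plates, either sign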;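 further: integrated kinetic ratio of fluorescence range over baseline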
HEK293 MPD ctr 2-1: second counter-screen for TRPC6 inhibitors: parental HEK293 cells | signal change vs control, % at 10 µM | AID 2779 | shares compounds with TRPC6 inhibitor | parental HEK293 membrane potential dye fluorescence; maximal acetylcholine challenge after compound addition | actives 31% (n = 920);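 active means membrane potential signal moving either way by over 3 SD of the maximum-effect control, in both duplicate plates, meaning non-specific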
HEK293 MPD ctr-1: counter-screen for TRPC6 inhibitors: effect in parental HEK293 cells. shares compounds with TRPC6 inhibitor. parental HEK293 membrane potential dye fluorescence. membrane potential signal change, % at 10 µM. actives 60% (n = 920). AID 2780;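 active means membrane potential signal shifting up or down by more than 3 SD of buffer-only wells, on both duplicate plates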
HEK293 MPD ctr-2: counter-screen for TRPC6 modulators: effect in parental HEK293 cells | membrane potential dye fluorescence | membrane potential signal change, % at 10 µM | shares compounds with TRPC6 inhibitor | actives 51% (n = 2,400);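 active means membrane potential signal moves up or down beyond 5 SD from buffer-only wells, on both duplicate plates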
HEK293 MPD ctr 2-2: parental HEK293 nonspecific activity of TRPC6 modulators, second screen; shares compounds with TRPC6 inhibitor; membrane potential dye fluorescence; after compound, maximal acetylcholine stimulation; inhibition, % at 10 µM; actives 14% (n = 2,400);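 active means membrane potential signal drops by more than 5 SD from the mean control signal, in both duplicate plates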
TRPC4 ctr mod: selectivity of TRPC6 modulators against mouse TRPC4; shares compounds with TRPC6 inhibitor; AID 488927; actives 69% (n = 2,400); HEK293 TRPC4/mu-opioid, membrane potential fluorescence; percent change from control (negative = decrease, positive = increase), % at 10 µM;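 active means membrane potential signal moved up or down beyond 5 SD of buffer control wells, in both duplicate plates, actives on both sides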
TRPC4/MOR inh 2: second check of whether TRPC6 modulators also affect mouse TRPC4; actives 55% (n = 2,400); shares compounds with TRPC6 inhibitor; HEK293 TRPC4/mu-opioid, membrane potential dye fluorescence; stimulated with maximal-effect DAMGO; inhibition, % at 10 µM; AID 488928;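 active means drop in membrane potential signal beyond 5 SD of the control wells in both duplicate plates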;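 further: TRPC4 counter screen for TRPC6 hits run under conditions tuned for TRPC6 not TRPC4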
TRPC6 block conf: confirmation of mouse TRPC6 inhibitors; shares compounds with TRPC6 inhibitor; HEK293-TRPC6, membrane potential dye, ACh-evoked depolarization; inhibition, % at 10 µM; actives 43% (n = 3,300);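 active means fluorescence ratio falls more than 5 SD below the full-stimulation control mean, in both duplicate runs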;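 further: integrated fluorescence ratio of peak minus minimum over baseline after agonist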
TRPC6 act conf: confirmation of mouse TRPC6 activators | shares compounds with TRPC6 inhibitor | HEK293-TRPC6 membrane potential dye fluorescence, FDSS | activation, % at 10 µM | actives 11% (n = 2,800);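 active means ratio signal rise beyond 5 SD above unstimulated control wells' mean, seen in both duplicate runs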
Numbers stand for hits; – = inactive; · = no result given. An excerpt weighted towards active compounds, which were near 2.3% of everything screened.

SMILES | TRPC6 inhibitor | TRPC6 activator | TRPC4 PAM | TRPC4 agonist | TRPC4 block | HEK293 MPD ctr-2 | HEK293 MPD ctr 2-2 | TRPC4 ctr mod | TRPC4/MOR inh 2 | TRPC6 block conf | TRPC6 act conf | others
Cc1csc(=O)n1CC(=O)OCC(=O)NCc1ccc(F)cc1 | – | – | – | – | – | · | · | · | · | · | ·
CCN(CC)CCCNc1nc2ccccc2c2nc(-c3ccncc3)nn12 | -7.24 | – | – | – | – | · | · | · | · | 68.8% | – | TRPC4 spec 2=61.0%;TRPC4 spec=-23.4%;HEK293 MPD ctr 2-1=-0.5%;HEK293 MPD ctr-1=-315.5%
Cc1cc(C(=O)NC2CCCc3c2cnn3-c2ccc(C(C)(C)C)cc2)n[nH]1 (stereo not given) | – | – | – | – | – | · | · | · | · | · | ·
Nc1cc(=O)[nH]c(=O)n1Cc1ccco1 | -5.35 | – | – | – | – | – | – | – | – | – | –
CCOc1ccc(CCNC(=O)C2CCCN(c3nnc(-n4cccc4)s3)C2)cc1OCC (stereo not given) | -5.5 | – | – | – | – | – | – | – | – | – | –
Cc1ccc(N(Cc2ccccc2)C(=O)c2cc(S(=O)(=O)N3CCOCC3)ccc2C)cc1 | – | – | – | – | – | · | · | · | · | · | ·
Cc1cc(N2CCCC2)ccc1NC(=O)COc1cccc(C(F)(F)F)c1 | – | – | – | – | – | · | · | · | · | · | ·
CCC(C)Nc1nc(-c2ccccn2)nc2ccccc12 (stereo not given) | -5.2 | – | – | – | – | -274% | – | -40% | 53% | – | –
CCCNS(=O)(=O)c1cccc(C(=O)NC2CCCc3ccccc32)c1 (stereo not given) | – | – | – | – | – | · | · | · | · | · | ·
COc1ccc(-c2cn3cccc(C)c3n2)cc1F | -8 | – | – | – | – | · | · | · | · | – | – | TRPC4 spec 2=–;TRPC4 spec=–;HEK293 MPD ctr 2-1=4.5%;HEK293 MPD ctr-1=-198%
Nc1ccccc1Sc1c[nH]c2ccccc12 | – | – | – | – | – | · | · | · | · | · | ·
CCOC(=O)c1cnc2c(cnn2C)c1NCCCN(C)C | – | – | – | – | – | · | · | · | · | · | ·
CC1CN(c2oc(-c3ccccc3Cl)nc2C#N)CC(C)O1 (stereo not given) | – | – | – | – | – | · | · | · | · | · | ·
CC(C)=CC(=O)Nc1ccc(Br)cc1 | – | – | – | – | – | · | · | · | · | · | ·
CCC(C)(C)n1nnnc1C(c1ccc(C)cc1)N1CCN(C(=O)c2ccco2)CC1 (stereo not given) | – | – | – | – | – | · | · | · | · | · | ·
O=C(/C=C/c1cn(CC(O)CN2CCCCC2)c2ccccc12)c1ccccc1 (stereo not given) | -6.38 | – | – | – | – | 294.0% | – | – | 84.0% | 73.5% | ·
COc1ccc(-c2coc3cc(O)cc(O)c3c2=O)cc1 | – | – | – | – | – | · | · | · | · | · | ·
Cn1cc(C(=O)N/N=C/C2=C(N3CCOCC3)C(=C\c3ccccc3)/CC2)ccc1=O | – | – | – | – | – | · | · | · | · | · | ·
CNC(=O)c1cc2c(=O)n3cccc(C)c3nc2n(C(C)C)c1=N | -12 | – | – | – | – | -209% | 121% | -40% | 66% | 82% | –
CC(C)c1ccc(S(=O)(=O)N2CCN(C(=O)c3ccco3)CC2)cc1 | -11 | 12 | – | – | – | – | – | 12% | – | 106% | 122%
O=C(O)/C=C\C(=O)Nc1ccc(N2CCN(c3ccc(Cl)cc3)CC2)cc1 | – | – | – | – | – | · | · | · | · | · | ·
O=[N+]([O-])c1ccc(-c2ccc(/C=N/n3cnnc3)o2)c(Br)c1 | – | – | – | – | – | · | · | · | · | · | ·
CN(c1cccc(NS(=O)(=O)c2cccs2)c1)S(C)(=O)=O | -6.1 | – | – | – | – | – | – | – | – | – | –
CCOc1ccc(S(=O)(=O)Nc2cccc(C(=O)NCC(c3ccco3)N(C)C)c2)cc1 (stereo not given) | – | – | – | – | – | · | · | · | · | · | ·
CN(C)c1ccc(NC(=O)CN2CCN(S(=O)(=O)c3cc(Cl)ccc3Cl)CC2)cc1 | – | – | – | – | – | · | · | · | · | · | ·
SMILES | TRPC6 inhibitor | TRPC6 activator | TRPC4 PAM | TRPC4 agonist | TRPC4 block | HEK293 MPD ctr-2 | HEK293 MPD ctr 2-2 | TRPC4 ctr mod | TRPC4/MOR inh 2 | TRPC6 block conf | TRPC6 act conf | others
C=CCN1C2CCCC1CC(NC(=O)Nc1cccc(C(C)=O)c1)C2 (stereo not given) | -5.4 | – | – | – | – | – | – | – | – | 85% | ·
O=C(c1ccc([N+](=O)[O-])cc1)N(Cc1ccc(Br)cc1)N1C(=O)CCCC1=O | -9.84 | 16.4 | – | 45 | – | 457.5% | 186.5% | 38.0% | 33.5% | 68.5% | 100.5%
CCN(CC)CC(O)Cn1c(-c2cccc(Cl)c2)nc2cc(C)c(C)cc21 (stereo not given) | -6.5 | – | – | – | – | – | – | – | 74% | 63% | –
CCn1c2c(c(=N)c3c1CCC3)CCC2 | -7 | – | – | – | – | -234% | – | -39% | 40% | 36% | –
CC(C)NC(=O)CN1CCN(Cc2nc(C(c3ccccc3)c3ccccc3)no2)CC1 | – | – | – | – | – | · | · | · | · | · | ·
Cn1c(NC(=O)c2ccc(Br)o2)cc(=O)n(C)c1=O | – | – | – | – | – | · | · | · | · | · | ·
Cc1ccc([N+](=O)[O-])c(OCCCN2CCC(Cc3ccccc3)CC2)c1 | -5.2 | – | – | – | – | – | – | – | 73% | 53% | –
O=c1cc(C(F)(F)F)[nH]c2c(C(F)(F)F)cccc12 | -10 | – | – | – | – | · | · | · | · | 83% | · | TRPC4 spec 2=66%;TRPC4 spec=58%;HEK293 MPD ctr 2-1=–;HEK293 MPD ctr-1=32%
Fc1ccc([C@@H]2CCNC[C@H]2COc2ccc3c(c2)OCO3)cc1 | -5.3 | – | – | 142 | – | – | 64% | 39% | 95% | 72% | – | TRPC4 spec 2=14%;TRPC4 spec=47%;HEK293 MPD ctr 2-1=–;HEK293 MPD ctr-1=0.5%
Cc1cc(N2CCN(C)CC2)n2nc(-c3ccc(Cl)cc3)nc2n1 | -6.9 | – | – | – | – | -310% | 96% | -28% | 53% | 66% | –
COc1ccc(CCNC(=O)CCCOc2cc(=O)n(C)c3ccccc23)cc1OC | – | – | – | – | – | · | · | · | · | · | ·

Screening data as filed in PubChem BioAssay.
